Source: ChEMBL document CHEMBL4270654, “Identification of DK419, a potent inhibitor of Wnt/β-catenin signaling and colorectal cancer growth” (Bioorg Med Chem, 2018)
Calls of active or inactive are those of the source. The calls are words filed in the database; no cut-off is given here.

Experiments:
Homo sapiens [1] = species: Homo sapiens; assay: Inhibition of Wnt/beta-catenin signaling pathway in human SW480 cells cytosol lysate harboring APC mutation assessed as reduction in Axin2 protein expression at 5 uM after 18 hrs by Western blot analysis; type: cell-based
Method in brief: (§1)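 CCRC240, HCT116 or SW480 cells were grown to 50–70% confluency and exposed 18 h to 5 μM compound in DMSO. Whole-cell lysates were blotted for c-Myc, cyclin D1 and survivin. Hypotonic cytosolic fractions, syringe-dispersed and centrifuged 120 min, were blotted for β-catenin and Axin2. β-Actin served as loading control.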

CCD-841CoN = assay: Stimulation of mitochondrial respiration in human CCD-841-CoN cells assessed as increase in oxygen consumption rate at 1 uM in presence of rotenone and […] antimycin A by polarographic analysis; type: functional, cell-based
Method in brief: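 CCD841Co cells were plated at 8000 per well and attached overnight. OCR was measured on a Seahorse XFp analyzer under basal conditions after 1 μM compound or DMSO was added. This was followed by 1 μM oligomycin, 1 μM FCCP, then 0.5 μM rotenone plus antimycin A (Mito Stress Test). Data given as mean ± SD, n = 2.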

Homo sapiens [2] = species: Homo sapiens; assay: Inhibition of Wnt/beta-catenin signaling pathway in human SW480 whole cell lysate harboring APC mutation assessed as reduction in cyclin D1 protein expression at 5 uM after 18 hrs by Western blot analysis; method in brief: as §1
SW948 = assay: Antiproliferative activity against human SW948 cells after 72 hrs by colorimetric MTS assay; type: functional, cell-based; conditions: SW948, 72 h
Method in brief: (§2)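 Cells plated at 5000 per well in their own media (Leibovitz's for SW948; McCoy's 5A for HT-29/HCT116; MEM for SW480; RPMI for CRC240/DLD-1) with 10% FBS. Exposed 72 h to compound, 0.001–10 μM or 0.04–10 μM, then colorimetric MTS read-out. […] CRC240 is a patient-derived xenograft line.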

Mus musculus [3] = assay: Apparent clearance in NOD/SCID mouse at 1 mg/kg, po by LC-MS/MS-based non-compartmental extravascular input analysis; type: ADME, organism-based; conditions: in vivo
Homo sapiens [4] = species: Homo sapiens; assay: Inhibition of Wnt/beta-catenin signaling pathway in human HCT116 whole cell lysate harboring beta-catenin mutation assessed as reduction in c-Myc protein expression at 5 uM after 18 hrs by Western blot analysis; method in brief: as §1
Homo sapiens [5] = species: Homo sapiens; assay: Inhibition of Wnt/beta-catenin signaling pathway in human HCT116 cells cytosol lysate harboring beta-catenin mutation assessed as reduction in Axin2 protein expression at 5 uM after 18 hrs by Western blot analysis; type: cell-based; method in brief: as §1
[6] = target: AMP-activated protein kinase, AMPK (Homo sapiens) (UniProt P54646+O43741+P54619+Q9UGJ0+Q9Y478+Q13131+Q9UGI9); assay: Induction of AMPK phosphorylation in human CCD-841-CoN cells at 0.1 to 10 uM after 2 hrs by Western blot analysis; type: cell-based
Method in brief: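 Colonic epithelial CCD841Co cells were seeded at 0.27 million per well on poly-D-lysine-coated wells and attached overnight. Medium was then switched to glucose-free DMEM with 2 mM pyruvate and 2 mM glutamine containing compound or DMSO. Whole-cell lysates were immunoblotted for phospho-Thr172 AMPK and total AMPK, with β-actin as loading control. Methods give 30 min exposure; legend gives 2 h.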

Homo sapiens [7] = species: Homo sapiens; assay: Inhibition of Wnt/beta-catenin signaling pathway in human CRC240 whole cell lysate assessed as reduction in survivin protein expression at 5 uM after 18 hrs by Western blot analysis; method in brief: as §1
Homo sapiens [8] = species: Homo sapiens; assay: Inhibition of Wnt/beta-catenin signaling pathway in human SW480 whole cell lysate harboring APC mutation assessed as reduction in c-Myc protein expression at 5 uM after 18 hrs by Western blot analysis; method in brief: as §1
Mus musculus [9] = assay: In vivo inhibition of Wnt/beta-catenin signaling pathway in NOD/SCID mouse xenografted with human CRC240 cells assessed as reduction in survivin protein expression at 1 mg/kg, po administered 11 days by Western blot method; type: functional, organism-based
Method in brief: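 CRC240 PDX tumours were taken from NOD/SCID mice the day after 11 days of once-daily oral dosing (1 mg/kg, in 10% NMP/90% PEG300). Tumours were lysed in RIPA buffer and immunoblotted for Axin2, survivin and c-Myc. Bands were normalized to β-actin, n = 3, two-tailed t-test versus vehicle.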

[10] = target: Frizzled-1 (Homo sapiens) (UniProt Q9UP38); assay: Induction of GFP-tagged Fzd1 (unknown origin) internalization expressed in human U2OS cells at 12.5 after 6 hrs by confocal microscopic method; type: functional, cell-based
Frizzled-1 (Homo sapiens), sequence (Q9UP38 70-647 limits assumed): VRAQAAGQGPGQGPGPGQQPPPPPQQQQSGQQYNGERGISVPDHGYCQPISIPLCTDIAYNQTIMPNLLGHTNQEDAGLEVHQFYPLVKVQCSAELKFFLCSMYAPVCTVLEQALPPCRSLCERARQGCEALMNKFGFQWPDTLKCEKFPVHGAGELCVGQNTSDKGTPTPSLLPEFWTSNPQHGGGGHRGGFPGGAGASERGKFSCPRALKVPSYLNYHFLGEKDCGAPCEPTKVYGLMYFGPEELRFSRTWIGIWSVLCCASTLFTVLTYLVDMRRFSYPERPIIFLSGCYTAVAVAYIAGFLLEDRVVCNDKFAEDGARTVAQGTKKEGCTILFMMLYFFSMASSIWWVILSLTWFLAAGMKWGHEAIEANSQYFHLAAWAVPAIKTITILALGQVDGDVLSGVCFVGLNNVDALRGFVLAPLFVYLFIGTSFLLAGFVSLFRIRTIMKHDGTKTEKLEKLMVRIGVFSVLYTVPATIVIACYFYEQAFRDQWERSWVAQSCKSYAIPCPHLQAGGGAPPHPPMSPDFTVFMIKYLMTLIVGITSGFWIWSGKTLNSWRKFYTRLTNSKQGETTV
Method in brief: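 U2OS cells stably expressing Fzd1-GFP were grown 24 h in confocal dishes and then treated 6 h at 37 °C with 12.5 μM compound, DMSO as control. Cells were fixed in 4% paraformaldehyde and imaged by confocal microscopy (488 nm excitation). Internalization was scored as intracellular green punctate vesicles.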

Homo sapiens [11] = species: Homo sapiens; assay: Inhibition of Wnt/beta-catenin signaling pathway in human HCT116 cells cytosol lysate harboring beta-catenin mutation assessed as reduction in beta-catenin protein expression at 5 uM after 18 hrs by Western blot analysis; type: cell-based; method in brief: as §1
Homo sapiens [12] = species: Homo sapiens; assay: Inhibition of Wnt/beta-catenin signaling pathway in human CRC240 whole cell lysate assessed as reduction in cyclin D1 protein expression at 5 uM after 18 hrs by Western blot analysis; method in brief: as §1
[13] = Apparent oral volume of distribution in NOD/SCID mouse at 1 mg/kg by LC-MS/MS-based compartmental first order extravascular input, first order elimination analysis; type: ADME, organism-based; conditions: in vivo
Homo sapiens [14] = species: Homo sapiens; assay: Inhibition of Wnt/beta-catenin signaling pathway in human CRC240 cells cytosol lysate assessed as reduction in Axin2 protein expression at 5 uM after 18 hrs by Western blot analysis; type: cell-based; method in brief: as §1
HT-29 = assay: Antiproliferative activity against human HT-29 cells after 72 hrs by colorimetric MTS assay; type: functional, cell-based; conditions: HT-29, 72 h; method in brief: as §2
Mus musculus [15] = assay: Apparent clearance in NOD/SCID mouse at 1 mg/kg, po by LC-MS/MS-based compartmental first order extravascular input, first order elimination analysis; type: ADME, organism-based; conditions: in vivo
Mus musculus [16] = assay: Time at which plasma concentration stays above in vitro IC50 for antiproliferative activity against human CRC240 cells in NOD/SCID mouse at 1 mg/kg, po by LC-MS/MS analysis; type: organism-based; conditions: in vivo
Method in brief: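 NOD/SCID mice (n = 4) received a single oral dose of 1 mg/kg from a 0.2 mg/mL solution in 10% NMP/90% PEG300. Serial tail-vein blood was taken from pre-dose to 72 h and plasma kept at −80 °C. Samples were extracted with ethyl acetate against an internal standard and run on LC/MS/MS (MRM 405.8/218.9). The calibration range was 2.4–1000 ng/mL in plasma.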

Homo sapiens [17] = species: Homo sapiens; assay: Inhibition of Wnt/beta-catenin signaling pathway in human HCT116 whole cell lysate harboring beta-catenin mutation assessed as reduction in survivin protein expression at 5 uM after 18 hrs by Western blot analysis; method in brief: as §1

inhibition (Homo sapiens [2]): Active
IC50 (SW948): 0.07 µM
CL/F (Mus musculus [3]): 1 mL/min/kg
inhibition (Homo sapiens [4]): Active
Activity [6]: Active
inhibition (Homo sapiens [8]): Active
Activity [10]: Active
inhibition (Homo sapiens [12]): Active
Vd/F [13]: 0.98 L/kg
IC50 (HT-29): 0.12 µM
CL/F (Mus musculus [15]): 1 mL/min/kg
Compound: O=C(Nc1ccc(C(F)(F)F)cc1)c1cc(Cl)cc2nc(C(F)(F)F)[nH]c12
inhibition (Homo sapiens [1]): Active
Activity (CCD-841CoN): inactive
inhibition (Homo sapiens [5]): Active
inhibition (Homo sapiens [7]): Active
inhibition (Mus musculus [9]): Active
inhibition (Homo sapiens [11]): Active
inhibition (Homo sapiens [14]): Active
Time (Mus musculus [16]): 24 h
inhibition (Homo sapiens [17]): Active
